Reference: ChEMBL document CHEMBL4680130, “Substituted 4-phenylthiazoles: Development of potent and selective A, A and dual A/A adenosine receptor antagonists” (Eur J Med Chem, 2020)

How the values were obtained:
[1] = biological target: T1, Adenosine receptor A3 (Rattus norvegicus) (UniProt P28647); experiment: Displacement of [3H]NECA from rat adenosine receptor A3 expressed in CHO cell membranes at 0.1 uM incubated for 60 mins by radioligand competition assay relative to control; conditions: Cell membrane
T1 sequence (whole entry): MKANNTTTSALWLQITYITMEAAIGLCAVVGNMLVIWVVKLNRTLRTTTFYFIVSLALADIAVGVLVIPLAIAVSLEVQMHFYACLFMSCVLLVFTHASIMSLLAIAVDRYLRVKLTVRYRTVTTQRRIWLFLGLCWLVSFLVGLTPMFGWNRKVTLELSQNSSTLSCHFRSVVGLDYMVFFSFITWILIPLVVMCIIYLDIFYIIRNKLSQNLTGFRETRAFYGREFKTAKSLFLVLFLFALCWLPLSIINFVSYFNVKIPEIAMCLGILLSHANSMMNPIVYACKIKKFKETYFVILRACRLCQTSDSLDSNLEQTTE
Procedure, shortened: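 CHO membranes expressing rat A3, [3H]NECA 10 nM. Nonspecific binding defined by 100 µM R-PIA. Preincubated 20 min with adenosine deaminase, then 60 min at rt in 50 mM Tris-HCl pH 7.4 with 2.5% DMSO. GF/B filtration, scintillation counting.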

Adenosine receptor A3 [2] = biological target: T2, Adenosine receptor A3 (Rattus norvegicus, UniProt P28647); experiment: Displacement of [3H]NECA from rat adenosine receptor A3 expressed in CHO cell membranes incubated for 60 mins by radioligand competition assay; parameters: species or system Cell membrane
T2 sequence (P28647 whole entry): T1 sequence (whole entry)

Adenosine receptor A1 [3] = biological target: T3, Adenosine receptor A1 (Rattus norvegicus, UniProt P25099); experiment: Displacement of [3H]DPCPX from rat adenosine receptor A1 by radioligand competition assay
T3 sequence (P25099 whole entry): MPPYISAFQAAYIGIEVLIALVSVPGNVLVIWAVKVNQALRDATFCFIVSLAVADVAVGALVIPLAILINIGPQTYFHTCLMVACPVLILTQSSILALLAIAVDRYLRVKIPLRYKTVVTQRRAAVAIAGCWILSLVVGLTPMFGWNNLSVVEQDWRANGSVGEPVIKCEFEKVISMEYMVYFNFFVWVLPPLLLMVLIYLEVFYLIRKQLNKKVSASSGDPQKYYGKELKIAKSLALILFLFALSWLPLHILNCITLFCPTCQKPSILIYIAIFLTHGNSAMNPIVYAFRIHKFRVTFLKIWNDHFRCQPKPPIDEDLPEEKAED
Procedure, shortened: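 Rat brain cortical membranes, [3H]DPCPX 0.4 nM. Nonspecific binding defined by 10 μM DPCPX. Curves run with and without 100 μM GTP. Incubation 90 min at rt in 50 mM Tris-HCl pH 7.4, after 20 min adenosine deaminase preincubation. Filtration, then scintillation counting. GTP shift is the IC50 with GTP divided by the IC50 without GTP.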

Adenosine receptor A1 [4] = biological target: T3, Adenosine receptor A1; experiment: Displacement of [3H]CCPA from adenosine receptor A1 in rat brain cortex membranes incubated for 90 mins by radioligand competition assay; format: cell membranes, Cell membrane
Adenosine receptor A3 [5] = biological target: T4, Adenosine receptor A3 (Homo sapiens, UniProt P0DMS8); experiment: Displacement of [3H]PSB-11 from human adenosine receptor A3 expressed in CHO cell membranes incubated for 60 mins by radioligand competition assay; parameters: species or system Cell membrane
T4 sequence (P0DMS8 whole entry): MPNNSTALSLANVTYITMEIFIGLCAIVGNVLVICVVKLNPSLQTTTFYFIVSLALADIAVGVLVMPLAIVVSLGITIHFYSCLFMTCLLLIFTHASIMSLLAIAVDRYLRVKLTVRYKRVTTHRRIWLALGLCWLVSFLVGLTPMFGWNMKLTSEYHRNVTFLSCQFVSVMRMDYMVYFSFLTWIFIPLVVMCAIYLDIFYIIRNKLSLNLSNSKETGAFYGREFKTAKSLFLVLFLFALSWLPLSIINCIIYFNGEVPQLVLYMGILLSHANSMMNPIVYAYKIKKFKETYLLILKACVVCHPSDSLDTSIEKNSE

[6] = biological target: Adenosine receptor A2a (Rattus norvegicus) (UniProt P30543); experiment: Displacement of [3H]MSX2 from adenosine receptor A2A in rat brain striatum membranes at 0.1 uM incubated for 30 mins by radioligand competition assay relative to control; conditions: Cell membrane
Procedure, shortened: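 A2A binding, [3H]MSX-2 1.0 nM. Membranes: rat brain striatum, or HEK293 cells expressing human A2A. Adenosine deaminase preincubation 20 min, then 30 min at rt in 50 mM Tris-HCl pH 7.4 with 2.5% DMSO. Nonspecific binding defined by 50 µM NECA. GF/B filtration, scintillation counting. Single-concentration percent inhibition, ≥3 experiments in duplicate or triplicate.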

Adenosine receptor A1 [7] = biological target: T5, Adenosine receptor A1 (Homo sapiens, UniProt P30542); experiment: Displacement of [3H]CCPA from human adenosine receptor A1 expressed in CHO cell membranes incubated for 90 mins by radioligand competition assay; parameters: species or system Cell membrane
T5 sequence (P30542 whole entry): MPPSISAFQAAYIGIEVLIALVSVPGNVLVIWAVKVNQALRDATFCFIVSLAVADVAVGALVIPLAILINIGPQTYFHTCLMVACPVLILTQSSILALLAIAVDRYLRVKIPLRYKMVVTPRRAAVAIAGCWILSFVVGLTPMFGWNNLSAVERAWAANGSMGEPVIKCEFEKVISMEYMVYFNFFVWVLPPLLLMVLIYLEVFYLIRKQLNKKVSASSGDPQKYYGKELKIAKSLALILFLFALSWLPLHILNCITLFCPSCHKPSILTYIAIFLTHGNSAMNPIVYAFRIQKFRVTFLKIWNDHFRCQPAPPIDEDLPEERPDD

[8] = biological target: T6, Adenosine receptor A2b (Rattus norvegicus) (UniProt P29276); experiment: Displacement of [3H]PSB-603 from rat adenosine receptor A2B expressed in CHO cell membranes at 0.1 uM incubated for 75 mins by radioligand competition assay relative to control; conditions: Cell membrane
T6 sequence (whole entry): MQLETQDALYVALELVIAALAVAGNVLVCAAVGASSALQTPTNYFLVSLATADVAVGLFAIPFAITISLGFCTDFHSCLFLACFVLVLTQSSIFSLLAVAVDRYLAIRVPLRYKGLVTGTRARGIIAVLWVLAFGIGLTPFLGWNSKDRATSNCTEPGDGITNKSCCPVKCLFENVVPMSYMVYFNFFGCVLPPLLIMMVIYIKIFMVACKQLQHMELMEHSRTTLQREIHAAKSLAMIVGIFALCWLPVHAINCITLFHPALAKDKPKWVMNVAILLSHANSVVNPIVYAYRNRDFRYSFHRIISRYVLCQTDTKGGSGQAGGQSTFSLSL
Procedure, shortened: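 CHO membranes expressing human or rat A2B, [3H]PSB-603 0.3 nM. Nonspecific binding defined by 10 µM DPCPX. Preincubated 20 min with adenosine deaminase, then 75 min at rt in Tris-HCl pH 7.4 with 2.5% DMSO. Filters washed with ice-cold 50 mM Tris-HCl containing 0.1% BSA; scintillation counting.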

Chain of Adenosine receptor A2a (Rattus norvegicus) (P30543 whole entry): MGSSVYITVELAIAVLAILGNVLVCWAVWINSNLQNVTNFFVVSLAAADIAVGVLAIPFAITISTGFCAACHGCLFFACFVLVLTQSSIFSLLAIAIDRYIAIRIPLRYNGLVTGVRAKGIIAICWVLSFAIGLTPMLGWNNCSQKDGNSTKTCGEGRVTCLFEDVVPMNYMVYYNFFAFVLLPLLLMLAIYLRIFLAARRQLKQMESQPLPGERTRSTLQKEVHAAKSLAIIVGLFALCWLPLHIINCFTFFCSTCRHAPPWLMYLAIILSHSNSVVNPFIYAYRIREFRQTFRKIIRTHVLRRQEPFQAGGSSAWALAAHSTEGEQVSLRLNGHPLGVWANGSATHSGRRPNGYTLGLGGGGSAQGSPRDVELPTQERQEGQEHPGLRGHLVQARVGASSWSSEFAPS

inhibition [1]: 13%
Ki (Adenosine receptor A3 [2]): > 10000 nM
Ki (Adenosine receptor A1 [3]): 0.0709 nM
Ki (Adenosine receptor A1 [4]): 0.529 nM
Ki (Adenosine receptor A3 [5]): > 1000 nM
inhibition [6]: 15%
Ki (Adenosine receptor A1 [7]): 9.69 nM
inhibition [8]: 7%
SMILES: COc1ccc(C(=O)Nc2nc(-c3ccccc3)c(C(=O)c3ccc(C)cc3)s2)cc1
